# Source: PubChem (several laboratories)
# TMEM16A inh = inhibitors of mouse TMEM16A calcium-activated chloride channel; Q8BHY3; HEK293 TMEM16A/YFP iodide influx fluorescence, ionomycin; hit rate 1.2% among 310,000; normalized B-score (activity score, 25-100; higher = stronger inhibition) at 10 µM;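 active = ratio plate-corrected score three or more library SD toward inhibition, starting fluorescence score within five deviations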;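 also: score derived from kinetic fluorescence span divided by baseline fluorescence per well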
# CRFBP-R2 block = CRF-BP/CRF-R2 complex antagonism. HEK293 CRF-R2/CRF-BP, CRF-induced calcium fluorescence. inhibition, % at 11.8 µM. hit rate 0.59% among 350,000;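 active = inhibition of the ligand-induced calcium signal above about 50% at the single tested concentration, limit read from the data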
# ANO1 activ = activators or potentiators of mouse TMEM16A chloride channel; HEK293 TMEM16A/YFP-H148Q/I152L, iodide quench fluorescence; hits give low values; Q8BHY3; B-score at 10 µM; hit rate 0.3% among 340,000;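 active = fluorescence-ratio B-score plate-corrected deviation score at least 3 library SD below zero, with starting fluorescence score within 5 deviations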;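 also: channel opened by trigger with iodide after compound preincubation; score built on the fluorescence ratio of max minus min over baseline; more negative score means more quench and so TMEM16A activation or potentiation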
# TAAR1 antag = human TAAR1 antagonism. Q96RJ0. CHO RD-HGA16 TAAR1, Fluo-8 calcium fluorescence, antagonist. inhibition, % at 3 µM. hit rate 1.5% among 360,000;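 active = inhibition above a per-plate cutoff, the mean inhibition of test compounds on that plate plus 3 SD, cut at about 49% in these data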;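 also: 0% = DMSO plus EC80 beta-PEA response and 100% = DMSO alone without agonist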
# Target sequence (Q96RJ0 whole entry, looked up): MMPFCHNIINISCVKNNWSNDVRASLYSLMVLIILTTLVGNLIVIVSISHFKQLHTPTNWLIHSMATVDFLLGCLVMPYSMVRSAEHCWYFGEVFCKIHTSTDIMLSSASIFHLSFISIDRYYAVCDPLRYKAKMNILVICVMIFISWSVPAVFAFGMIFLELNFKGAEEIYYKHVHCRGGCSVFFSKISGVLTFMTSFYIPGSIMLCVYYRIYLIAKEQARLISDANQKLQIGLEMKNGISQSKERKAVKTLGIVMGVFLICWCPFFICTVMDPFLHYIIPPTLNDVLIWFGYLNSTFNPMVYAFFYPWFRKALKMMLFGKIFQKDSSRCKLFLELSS
#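 Test system – hTAAR1-expressing CHO RD-HGA16 cells, Gα16-coupled · Also added – β-PEA at EC80 concentration, post-compound challenge · Compound – 3 µM, single point · Incubation – dye loading 75 min at 37 °C, then 30 min room temperature · Measured by – Fluo-8 intracellular calcium dye fluorescence, real-time kinetic reads · Benchmarks – vehicle and agonist controls · Replicates – singlicate, one well per test compound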
# TAAR1 ag = agonists of human TAAR1. Q96RJ0. CHO RD-HGA16 TAAR1, Fluo-8 calcium fluorescence; vehicle wells 0%, saturating PEA agonist 100%. activation, % at 3 µM. hit rate 0.99% among 360,000. AID 624467;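 active = activation above the mean activation of all test compounds in the run plus 3 SD, cut at about 38% in these data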
#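 Test system: RD-HGA16 (CHO) cells co-expressing Gα16 and hTAAR1; dosing: one-point dosing at 3 µM (nominal); timing: 17-24 h seeding, 75 min 37 °C dye, 30 min RT; signal: kinetic Fluo-8 calcium fluorescence; read-out basis: % activation relative to PEA EC100 response; controls: DMSO and PEA EC100; replicates: n 1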
# CRFBP-R2 agonist = agonists of human CRF-binding protein/CRF-R2 receptor complex | HEK293 CRF-R2/CRF-BP, calcium dye fluorescence (FLIPR); percent of saturating CRF peptide response | activation, % at 13.2 µM | hit rate 0.46% among 350,000;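 active = activation of at least 50%, plus an integration ratio under a set limit after plate pattern correction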;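 also: plate controls were neutral control wells without compound for no effect and CRF at EC100 for full effect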
# TAAR1 ag conf = human TAAR1 agonism, confirmed; shares compounds with TAAR1 ag; CHO RD-HGA16 TAAR1, Fluo-8 calcium fluorescence; scaled: DMSO 0%, maximal phenethylamine 100%; activation, % at 3 µM; hit rate 82% among 2,400;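 active = activation above a cutoff set at the run's mean compound activation plus 3 SD, cut at about 39% in these data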
# Ga16 nonsel ag = counter-screen for TAAR1 agonists: nonselective agonists in parental cells | shares compounds with TAAR1 ag | CHO-Ga16 parental, Fluo-8 calcium fluorescence; normalized to maximal ATP response, DMSO zero | activation, % at 3 µM | hit rate 50% among 2,400;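 active = activation above the run cutoff, the mean activation over all tested wells plus 3 SD, cut at about 12% in these data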;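 also: 0% = DMSO wells and 100% = maximal ATP response on the peak over basal ratio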
# TAAR1 desens = human TAAR1 agonist that also desensitizes the receptor. shares compounds with TAAR1 ag. CHO RD-HGA16 hTAAR1, Fluo-8 calcium, beta-PEA response inhibition. inhibition, % at 3 µM. hit rate 46% among 2,400. AID 651951;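 active = inhibition above the run cutoff, the mean inhibition of all test compounds plus 3 SD, cut at about 49% in these data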;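 also: beta-PEA stimulus applied at its EC80; loss of beta-PEA calcium signal after compound pretreatment read as receptor desensitization; 0% = DMSO with beta-PEA at EC80 and 100% = DMSO alone without agonist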
# Ga16 antag count = counter-screen for TAAR1 agonists: nonselective Ga16 antagonists | shares compounds with TAAR1 ag | CHO-Ga16 ATP-induced calcium, Fluo-8 fluorescence | inhibition, % at 3 µM | hit rate 39% among 2,400 | AID 651952;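 active = inhibition above the plate's mean compound inhibition plus 3 SD, computed per plate, cut at about 22% in these data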;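 also: 0% = EC80 ATP with DMSO and 100% = DMSO wells without ATP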
# The depositor's hits bear a star; i = inactive; . = no result shown. Shown are actives, neighbours in structure and some others; about 3.9% of the full set was active somewhere.
SMILES,TMEM16A inh,CRFBP-R2 block,ANO1 activ,TAAR1 antag,TAAR1 ag,CRFBP-R2 agonist,TAAR1 ag conf,Ga16 nonsel ag,TAAR1 desens,Ga16 antag count
O=C(OCC(=O)N1CCN(C(=O)c2ccco2)CC1)c1cc(-c2ccc(F)cc2)nc2ccccc12,i,0.2,i,42.1,13.0,-0.7,.,.,.,.
Cc1ccc(CNC(=O)c2cc(-c3ccccc3)nn2CC2CC(c3cccnc3)=NO2)cc1 (stereo unspecified),i,3.7,i,31.5,7.1,-2.0,.,.,.,.
Nc1ncnc2c1ncn2CCNCCc1ccccc1,i,14.6,i,-16.1,46.2*,7.1,64.1*,0.5,2.4,0.1
Cc1cc(C)cc(NC(=O)N2CCc3ccccc3C2)c1,i,6.5,i,11.2,58.0*,-1.1,67.2*,-0.9,11.3,2.7
Cc1cc(C(=O)CCl)c(C)n1CCc1ccccc1,i,-49.5,.,47.4,64.5*,-1.2,71.4*,7.2,65.7*,7.0
CN1CCN(C(c2ccc(C(F)(F)F)cc2)c2ccc3cccnc3c2O)CC1 (stereo unspecified),i,-44.6,.,10.3,101.8*,-0.1,128.7*,94.3*,63.0*,19.3
CCOP(=O)(c1ccccc1)c1nc(-c2ccccc2Cl)oc1N1CCCCC1 (stereo unspecified),i,-21.9,i,-12.9,47.9*,-0.5,33.9,6.8,-19.6,-3.0
c1csc(CNc2ccn3nc(-c4ccc(OCCN5CCOCC5)cc4)cc3n2)c1,.,.,.,33.1,29.3,.,.,.,.,.
CN(CC1COc2ccccc2O1)C(=O)c1ccc(N(C)C)cc1 (stereo unspecified),i,-8.9,i,7.3,4.7,-2.4,.,.,.,.
CC(=O)Nc1nc(COc2ccccc2)cs1,i,11.0,i,-7.9,6.5,0.8,.,.,.,.
CC(=O)N1N=C(c2ccc(Cl)cc2)CC1c1ccco1 (stereo unspecified),i,-11.0,i,-23.1,-2.4,0.4,.,.,.,.
C=CCn1c(O)c(C2=c3ccccc3=NC2=O)c2ccccc21,i,-5.6,i,26.8,63.9*,17.2,63.1*,38.1*,68.0*,52.0*
CN(CCc1ccccc1)C(=O)c1ccc(NC(=O)Cc2cccc(NC(=O)C3CCN(S(=O)(=O)c4cccc([N+](=O)[O-])c4)CC3)c2)cc1,.,1.4,.,11.9,43.2*,1.3,66.0*,1.6,19.8,7.9
CCOCC(=O)Nc1cc(C(=O)Nc2cc(C)cc(C)c2)ccc1Cl,i,.,.,.,.,.,.,.,.,.
CCCn1nnc(NC(=O)COc2ccc(Cl)cc2)n1,i,8.2,i,-1.8,5.2,0.9,.,.,.,.
O=C(COc1ccccc1)NNC(=O)c1cc2ccccc2oc1=O,i,5.2,i,0.9,45.3*,-1.4,71.8*,3.4,43.4,6.1
C=C(C)CN(CC)C(=O)COc1ccc(S(=O)(=O)Nc2ccc(OC)cc2)cc1,i,-12.8,i,14.2,63.0*,18.8,59.1*,30.0*,23.3,22.2*
COc1ccccc1CCNC(=O)CCn1nc(C)c2c(C)n(-c3ccccc3)nc2c1=O,i,76.2*,i,6.8,57.8*,-0.2,70.7*,-0.1,27.3,9.5
O=C(c1nc2ncccn2n1)N1CCc2ccccc2C1,i,6.9,i,20.6,51.2*,-2.1,71.2*,0.3,27.8,6.1
COC(=O)/C=C/c1c(C)nc(NCc2ccccc2)nc1Cl,i,-16.3,i,-5.9,1.3,0.9,.,.,.,.
Cc1cccc(NC2=NCC(=O)N2CCc2ccccc2)c1,i,-5.1,i,51.2*,86.2*,1.7,106.2*,4.8,84.7*,1.8
O=C(NCC1CC1)c1ccc(Nc2nc3ccc(Br)cc3[nH]2)cc1,i,4.6,i,92.5*,48.5*,-2.1,45.3*,1.9,67.0*,18.0
Cc1c(-c2ccc(Cl)cc2)[n+](=O)c2c(n1[O-])CCCC2,i,-8.1,i,-5.7,0.9,-0.7,.,.,.,.
CC(NC(=O)c1ccccc1NC(=O)CN1CCN(c2ccccc2O)CC1)c1ccccc1 (stereo unspecified),.,-25.3,i,35.9,25.1,0.3,.,.,.,.
COc1cc(OC)cc(-c2c(Sc3ccccc3)c3cc(-c4ccc5c(c4)OCCO5)ccc3n2C)c1,.,.,.,-7.4,2.1,.,.,.,.,.
SMILES,TMEM16A inh,CRFBP-R2 block,ANO1 activ,TAAR1 antag,TAAR1 ag,CRFBP-R2 agonist,TAAR1 ag conf,Ga16 nonsel ag,TAAR1 desens,Ga16 antag count
O=C(CCN1CCC(c2ccccc2)C1)c1ccccc1 (stereo unspecified),i,-34.5,i,.,.,1.9,.,.,.,.
Cc1ccc(CN(C)C(=O)C2CCC(=O)N(C3CCCCCC3)C2)cc1 (stereo unspecified),i,-11.0,i,5.0,0.9,0.2,.,.,.,.
O=C(COC(=O)CN1C(=O)c2ccccc2C1=O)Nc1ccccc1,.,13.4,i,-26.3,48.4*,0.4,57.0*,0.3,7.8,3.9
CCc1nnc(NC(=O)CCC(=O)NCCc2ccccc2)s1,i,1.5,i,-9.2,48.9*,-1.1,15.9,0.0,-1.8,7.2
COc1ccccc1CCn1cnc(-c2ccc(Cl)cc2)c1CC(C)C,.,.,.,65.8*,52.8*,.,84.4*,3.2,54.8*,19.3
CCCC(=O)NC(=S)Nc1ccc(S(=O)(=O)Nc2ccc(OCC)cc2)cc1,i,-108.9,i,33.5,73.6*,54.7*,85.0*,35.4*,66.5*,38.8*
Cc1ccccc1N1CCN(c2ncnc3c2cnn3Cc2ccc(Cl)cc2)CC1,i,3.2,i,7.3,5.6,0.5,.,.,.,.
COc1ccccc1C(=O)NNC(=O)C(=O)NC1CCCCC1,i,-0.4,i,-4.0,-3.3,-0.7,.,.,.,.
